The source made the active and inactive calls. No cut-off for these calls is given here.
Assays:
[1] = test system: HeLa; test: Inhibition of mitosis in human HeLa cells assessed as actin hyperfilamentation at 1 nM by FITC-phalloidin staining; type: functional, cell-based
In short: (§1)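 Cells treated with 1 nM compound before entry into mitosis, then fixed with formalin. Stained for microtubules with BODIPY-FL paclitaxel, actin with FITC-phalloidin, and DNA. Analysed by confocal microscopy for actin filamentation, microtubule structure and daughter-cell separation.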

[2] = test system: HeLa; test: Cytostatic activity against human HeLa cells; type: functional, cell-based
[3] = test system: HCT-116; test: Cytostatic activity against human HCT116 cells; type: functional, cell-based
[4] = test system: N2a; test: Cytostatic activity against mouse Neuro2a cells; type: functional, cell-based
[5] = Drug localization in nuclear envelope of mouse Neuro2A cells at 1 nM after 1 hr by fluorescence microscopy; type: ADME, cell-based; settings: 0.001 µM
[6] = Drug localization in large vesicles of mouse Neuro2A cells at 1 nM after 1 hr by fluorescence microscopy; type: ADME, cell-based; settings: 0.001 µM
[7] = Drug localization in nuclear envelope of human HCT116 cells at 1 nM after 1 hr by confocal microscopy; type: ADME, cell-based; settings: hct-116, 1 h, 0.001 µM
[8] = Drug localization in large vesicles of human HCT116 cells at 1 nM after 1 hr by confocal microscopy; type: ADME, cell-based; settings: hct-116, 1 h, 0.001 µM
[9] = test system: N2a; test: Inhibition of mitosis in mouse Neuro2a cells assessed as chromatin compactness at 1 nM after 6 to 12 hrs by time-lapse microscopy; type: functional, cell-based
In short: (§2)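 Cells treated with 1 nM compound and followed by time-lapse microscopy imaging the compound's native fluorescence. Bleb formation and chromatin compaction scored at 6 h and 12 h after treatment.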

[10] = test system: N2a; test: Inhibition of mitosis in mouse Neuro2a cells assessed as bleb formation at 1 nM after 6 to 12 hrs by time-lapse microscopy; type: functional, cell-based; in short: as §2
[11] = test system: HCT-116; test: Inhibition of mitosis in human HCT116 cells assessed as bleb formation at 1 nM after 6 to 12 hrs by time-lapse microscopy; type: functional, cell-based; in short: as §2
[12] = test system: HCT-116; test: Inhibition of mitosis in human HCT116 cells assessed as chromatin compactness at 1 nM after 6 to 12 hrs by time-lapse microscopy; type: functional, cell-based; in short: as §2
[13] = test system: HCT-116; test: Inhibition of mitosis in human HCT116 cells assessed as membrane scarring between daughter cells at 1 nM by confocal microscopy; type: functional, cell-based; in short: as §1
[14] = test system: HCT-116; test: Inhibition of mitosis in human HCT116 cells assessed as hyperfilamentation of actin at 1 nM by FITC-phalloidin staining; type: functional, cell-based; in short: as §1
[15] = test system: HCT-116; test: Inhibition of mitosis in human HCT116 cells assessed as microtubule disassociation at 1 nM by BODIPY-FL paclitaxel staining; type: functional, cell-based; in short: as §1
[16] = test system: HeLa; test: Inhibition of mitosis in human HeLa cells assessed as microtubule disassociation at 1 nM by BODIPY-FL paclitaxel staining; type: functional, cell-based; in short: as §1
[17] = test system: HeLa; test: Inhibition of mitosis in human HeLa cells assessed as membrane scarring between daughter cells at 1 nM by confocal microscopy; type: functional, cell-based; in short: as §1
[18] = test system: N2a; test: Inhibition of mitosis in mouse Neuro2a cells assessed as actin hyperfilamentation at 1 nM by FITC-phalloidin staining; type: functional, cell-based; in short: as §1
[19] = test system: N2a; test: Inhibition of mitosis in mouse Neuro2a cells assessed as microtubule disassociation at 1 nM by BODIPY-FL paclitaxel staining; type: functional, cell-based; in short: as §1
[20] = test system: N2a; test: Inhibition of mitosis in mouse Neuro2a cells assessed as membrane scarring between daughter cells at 1 nM by confocal microscopy; type: functional, cell-based; in short: as §1
[21] = test system: HeLa; test: Inhibition of mitosis in human HeLa cells assessed as chromatin compactness at 1 nM after 6 to 12 hrs by time-lapse microscopy; type: functional, cell-based; in short: as §2
[22] = test system: HeLa; test: Inhibition of mitosis in human HeLa cells assessed as bleb formation at 1 nM after 6 to 12 hrs by time-lapse microscopy; type: functional, cell-based; in short: as §2
[23] = Drug localization in lysosome of human HCT116 cells at 1 nM assessed as increase of fluorescence with acidity after 1 hr by spectrophotometric analysis; type: ADME, cell-based; settings: hct-116, 1 h, 0.001 µM

## CC(=O)c1cc2c(cc1O)OC1=C(c3cc4cc(C(C)=O)c(O)cc4o3)CCC(c3cc4cc(C(C)=O)c(O)cc4o3)(c3cc4cc(C(C)=O)c(O)cc4o3)C12 (racemic)
[1]
  Activity: Active
[2]
  IC50: 0.12 nM
[3]
  IC50: 0.54 nM
[4]
  IC50: 0.092 nM
[5]
  Activity: Active
[6]
  Activity: Active
[7]
  Activity: Active
[8]
  Activity: Active
[9]
  Activity: Active
[10]
  Activity: Active
[11]
  Activity: Active
[12]
  Activity: Active
[13]
  Activity: Active
[14]
  Activity: Active
[15]
  Activity: Active
[16]
  Activity: Active
[17]
  Activity: Active
[18]
  Activity: Active
[19]
  Activity: Active
[20]
  Activity: Active
[21]
  Activity: Active
[22]
  Activity: Active
[23]
  Activity: Active

Source: ChEMBL document CHEMBL1154373, “Laetirobin from the parasitic growth of Laetiporus sulphureus on Robinia pseudoacacia” (J Nat Prod, 2009)
